Active and inactive are the calls of the source. The calls are words filed in the database; no cut-off is given here.
tested on: Salmonella typhi; experiment: Antibacterial activity against Salmonella typhi CECT 409 assessed as inhibition of microbial growth at 125 ug/ml incubated for 18 hrs by 2-fold microtiter broth dilution method; type: functional, organism-based; conditions: Salmonella enterica subsp. enterica serovar Typhi
Outline: (§1)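 Compounds in DMSO, ten 2-fold serial dilutions (125 down to 0.24 µg/mL), mixed 1:1 with bacteria in Nutrient Broth at OD620 = 0.001. Incubated overnight (18 h) at 28 or 37 °C depending on strain. Growth read turbidimetrically at OD620; MIC is the lowest concentration completely inhibiting growth, per CLSI. Triplicate runs; tetracycline reference.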

Compound | growth inhibition (GI)
COc1ccc(C2=C(C(=O)c3cc(Br)c(O)c(Br)c3)C(=O)O/C2=C\c2ccc(O)c(Br)c2)cc1Br | inactive
COc1ccc(C2=C(C(=O)c3ccco3)C(=O)O/C2=C\c2ccc(O)c(Br)c2)cc1Br | inactive
COc1ccc(C2=C(C(=O)c3ccc(O)c(Br)c3)C(=O)O/C2=C\c2cc(Br)c(O)c(Br)c2)cc1Br | inactive

tested on: Escherichia coli; experiment: Antibacterial activity against Escherichia coli CECT 405 assessed as inhibition of microbial growth at 125 ug/ml incubated for 18 hrs by 2-fold microtiter broth dilution method; type: functional, organism-based; conditions: not given
Outline: (§2)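 Compounds in DMSO, ten 2-fold serial dilutions (125 down to 0.24 µg/mL tested). Bacteria at OD620 = 0.001 in Nutrient Broth mixed 1:1 with dilutions. Incubated overnight (18 h) at 28°C or 37°C according to strain. Growth read turbidimetrically at OD620. MIC is the lowest concentration giving complete growth inhibition. Triplicate runs. Tetracycline as reference.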

Compound | growth inhibition (GI)
COc1ccc(C2=C(C(=O)c3cc(Br)c(O)c(Br)c3)C(=O)O/C2=C\c2ccc(O)c(Br)c2)cc1Br | inactive
COc1ccc(C2=C(C(=O)c3ccco3)C(=O)O/C2=C\c2ccc(O)c(Br)c2)cc1Br | inactive
COc1ccc(C2=C(C(=O)c3ccc(O)c(Br)c3)C(=O)O/C2=C\c2cc(Br)c(O)c(Br)c2)cc1Br | inactive

tested on: Enterococcus faecalis; experiment: Antibacterial activity against Enterococcus faecalis CECT 481 assessed as inhibition of microbial growth at 125 ug/ml incubated for 18 hrs by 2-fold microtiter broth dilution method; type: functional, organism-based; conditions: not given; outline: as §2

Compound | growth inhibition (GI)
COc1ccc(C2=C(C(=O)c3cc(Br)c(O)c(Br)c3)C(=O)O/C2=C\c2ccc(O)c(Br)c2)cc1Br | inactive
COc1ccc(C2=C(C(=O)c3ccco3)C(=O)O/C2=C\c2ccc(O)c(Br)c2)cc1Br | inactive
COc1ccc(C2=C(C(=O)c3ccc(O)c(Br)c3)C(=O)O/C2=C\c2cc(Br)c(O)c(Br)c2)cc1Br | inactive

tested on: Escherichia coli; experiment: Antibacterial activity against Escherichia coli CECT 100 assessed as inhibition of microbial growth at 125 ug/ml incubated for 18 hrs by 2-fold microtiter broth dilution method; type: functional, organism-based; conditions: not given; outline: as §2

Compound | growth inhibition (GI)
COc1ccc(C2=C(C(=O)c3cc(Br)c(O)c(Br)c3)C(=O)O/C2=C\c2ccc(O)c(Br)c2)cc1Br | inactive
COc1ccc(C2=C(C(=O)c3ccco3)C(=O)O/C2=C\c2ccc(O)c(Br)c2)cc1Br | inactive
COc1ccc(C2=C(C(=O)c3ccc(O)c(Br)c3)C(=O)O/C2=C\c2cc(Br)c(O)c(Br)c2)cc1Br | inactive

tested on: Bacillus subtilis; experiment: Antibacterial activity against Bacillus subtilis CECT 35 assessed as inhibition of microbial growth at 125 ug/ml incubated for 18 hrs by 2-fold microtiter broth dilution method; type: functional, organism-based; conditions: not given; outline: as §2

Compound | growth inhibition (GI)
COc1ccc(C2=C(C(=O)c3cc(Br)c(O)c(Br)c3)C(=O)O/C2=C\c2ccc(O)c(Br)c2)cc1Br | inactive
COc1ccc(C2=C(C(=O)c3ccco3)C(=O)O/C2=C\c2ccc(O)c(Br)c2)cc1Br | inactive
COc1ccc(C2=C(C(=O)c3ccc(O)c(Br)c3)C(=O)O/C2=C\c2cc(Br)c(O)c(Br)c2)cc1Br | inactive

tested on: Escherichia coli; experiment: Antibacterial activity against Escherichia coli CECT 405 assessed as inhibition of microbial growth incubated for 18 hrs by 2-fold microtiter broth dilution method; type: functional, organism-based; conditions: CECT 405, 18 h; outline: as §2

Compound | MIC
O=C1O/C(=C\c2ccc(O)c(Br)c2)C(c2ccc(O)cc2)=C1C(=O)c1ccc(O)cc1 | > 125 µg/mL
O=C1O/C(=C\c2cc(Br)c(O)c(Br)c2)C(c2ccc(O)c(Br)c2)=C1C(=O)c1ccc(O)c(Br)c1 | 3.9 µg/mL

tested on: Pectobacterium carotovorum; experiment: Antibacterial activity against Erwinia carotovora CECT 225 assessed as inhibition of microbial growth at 125 ug/ml incubated for 18 hrs by 2-fold microtiter broth dilution method; type: functional, organism-based; conditions: not given; outline: as §2

Compound | growth inhibition (GI)
COc1ccc(C2=C(C(=O)c3cc(Br)c(O)c(Br)c3)C(=O)O/C2=C\c2ccc(O)c(Br)c2)cc1Br | inactive
COc1ccc(C2=C(C(=O)c3ccco3)C(=O)O/C2=C\c2ccc(O)c(Br)c2)cc1Br | inactive
COc1ccc(C2=C(C(=O)c3ccc(O)c(Br)c3)C(=O)O/C2=C\c2cc(Br)c(O)c(Br)c2)cc1Br | inactive

tested on: Enterococcus faecalis; experiment: Antibacterial activity against Enterococcus faecalis CECT 481 assessed as inhibition of microbial growth incubated for 18 hrs by 2-fold microtiter broth dilution method; type: functional, organism-based; conditions: CECT 481, 18 h; outline: as §2

Compound | MIC
O=C1O/C(=C\c2ccc(O)c(Br)c2)C(c2ccc(O)cc2)=C1C(=O)c1ccc(O)cc1 | > 125 µg/mL
O=C1O/C(=C\c2cc(Br)c(O)c(Br)c2)C(c2ccc(O)c(Br)c2)=C1C(=O)c1ccc(O)c(Br)c1 | 1.95 µg/mL

tested on: Bacillus cereus; experiment: Antibacterial activity against Bacillus cereus CECT 148 assessed as inhibition of microbial growth incubated for 18 hrs by 2-fold microtiter broth dilution method; type: functional, organism-based; conditions: CECT 148, 18 h; outline: as §2

Compound | MIC
O=C1O/C(=C\c2ccc(O)c(Br)c2)C(c2ccc(O)cc2)=C1C(=O)c1ccc(O)cc1 | 125 µg/mL
O=C1O/C(=C\c2cc(Br)c(O)c(Br)c2)C(c2ccc(O)c(Br)c2)=C1C(=O)c1ccc(O)c(Br)c1 | 1.95 µg/mL

tested on: Bacillus subtilis; experiment: Antibacterial activity against Bacillus subtilis CECT 35 assessed as inhibition of microbial growth incubated for 18 hrs by 2-fold microtiter broth dilution method; type: functional, organism-based; conditions: CECT 35, 18 h; outline: as §2

Compound | MIC
O=C1O/C(=C\c2ccc(O)c(Br)c2)C(c2ccc(O)cc2)=C1C(=O)c1ccc(O)cc1 | > 125 µg/mL
O=C1O/C(=C\c2cc(Br)c(O)c(Br)c2)C(c2ccc(O)c(Br)c2)=C1C(=O)c1ccc(O)c(Br)c1 | 125 µg/mL

tested on: Escherichia coli; experiment: Antibacterial activity against Escherichia coli CECT 100 assessed as inhibition of microbial growth incubated for 18 hrs by 2-fold microtiter broth dilution method; type: functional, organism-based; conditions: CECT 100, 18 h; outline: as §2

Compound | MIC
O=C1O/C(=C\c2ccc(O)c(Br)c2)C(c2ccc(O)cc2)=C1C(=O)c1ccc(O)cc1 | > 125 µg/mL
O=C1O/C(=C\c2cc(Br)c(O)c(Br)c2)C(c2ccc(O)c(Br)c2)=C1C(=O)c1ccc(O)c(Br)c1 | > 125 µg/mL

tested on: Bacillus cereus; experiment: Antibacterial activity against Bacillus cereus CECT 148 assessed as inhibition of microbial growth at 125 ug/ml incubated for 18 hrs by 2-fold microtiter broth dilution method; type: functional, organism-based; conditions: not given; outline: as §2

Compound | growth inhibition (GI)
COc1ccc(C2=C(C(=O)c3cc(Br)c(O)c(Br)c3)C(=O)O/C2=C\c2ccc(O)c(Br)c2)cc1Br | inactive
COc1ccc(C2=C(C(=O)c3ccco3)C(=O)O/C2=C\c2ccc(O)c(Br)c2)cc1Br | inactive
COc1ccc(C2=C(C(=O)c3ccc(O)c(Br)c3)C(=O)O/C2=C\c2cc(Br)c(O)c(Br)c2)cc1Br | inactive

tested on: Salmonella typhi; experiment: Antibacterial activity against Salmonella typhi CECT 409 assessed as inhibition of microbial growth incubated for 18 hrs by 2-fold microtiter broth dilution method; type: functional, organism-based, Salmonella enterica subsp. enterica serovar Typhi; conditions: Salmonella enterica, CECT 409, 18 h; outline: as §1

Compound | MIC
O=C1O/C(=C\c2ccc(O)c(Br)c2)C(c2ccc(O)cc2)=C1C(=O)c1ccc(O)cc1 | > 125 µg/mL
O=C1O/C(=C\c2cc(Br)c(O)c(Br)c2)C(c2ccc(O)c(Br)c2)=C1C(=O)c1ccc(O)c(Br)c1 | 3.9 µg/mL

tested on: Staphylococcus aureus; experiment: Antibacterial activity against Staphylococcus aureus CECT 86 assessed as inhibition of microbial growth at 125 ug/ml incubated for 18 hrs by 2-fold microtiter broth dilution method; type: functional, organism-based; conditions: not given; outline: as §2

Compound | growth inhibition (GI)
COc1ccc(C2=C(C(=O)c3cc(Br)c(O)c(Br)c3)C(=O)O/C2=C\c2ccc(O)c(Br)c2)cc1Br | inactive
COc1ccc(C2=C(C(=O)c3ccco3)C(=O)O/C2=C\c2ccc(O)c(Br)c2)cc1Br | inactive
COc1ccc(C2=C(C(=O)c3ccc(O)c(Br)c3)C(=O)O/C2=C\c2cc(Br)c(O)c(Br)c2)cc1Br | inactive

tested on: Pectobacterium carotovorum; experiment: Antibacterial activity against Erwinia carotovora CECT 225 assessed as inhibition of microbial growth incubated for 18 hrs by 2-fold microtiter broth dilution method; type: functional, organism-based; conditions: CECT 225, 18 h; outline: as §2

Compound | MIC
O=C1O/C(=C\c2ccc(O)c(Br)c2)C(c2ccc(O)cc2)=C1C(=O)c1ccc(O)cc1 | > 125 µg/mL
O=C1O/C(=C\c2cc(Br)c(O)c(Br)c2)C(c2ccc(O)c(Br)c2)=C1C(=O)c1ccc(O)c(Br)c1 | 125 µg/mL

tested on: Staphylococcus aureus; experiment: Antibacterial activity against Staphylococcus aureus CECT 86 assessed as inhibition of microbial growth incubated for 18 hrs by 2-fold microtiter broth dilution method; type: functional, organism-based; conditions: CECT 86, 18 h; outline: as §2

Compound | MIC
O=C1O/C(=C\c2ccc(O)c(Br)c2)C(c2ccc(O)cc2)=C1C(=O)c1ccc(O)cc1 | > 125 µg/mL
O=C1O/C(=C\c2cc(Br)c(O)c(Br)c2)C(c2ccc(O)c(Br)c2)=C1C(=O)c1ccc(O)c(Br)c1 | 3.9 µg/mL

Reference: ChEMBL document CHEMBL3585302, “Synthesis and antibacterial activities of cadiolides A, B and C and analogues” (Bioorg Med Chem, 2015)
